High-throughput results deposited in PubChem by several laboratories.
APP 5'UTR act: activates APP 5'UTR luciferase reporter; actives 1% (n = 190,000); SH-SY5Y APP 5'UTR luciferase reporter, luminescence; zero percent = DMSO vehicle wells; AID 1276; activation, % at 2 µM;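 active = activation above a set limit, based on mean plus 3 SD of controls, cut at about 140% in these data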
p97 inhibitor: inhibitors of human p97 ATPase. P55072. inhibition, % at 8 µM. recombinant p97 ATPase, Kinase-Glo ATP luminescence, 3 h. actives 0.42% (n = 220,000); in the data active = inhibition above about 15%
Target sequence (P55072 whole entry, looked up): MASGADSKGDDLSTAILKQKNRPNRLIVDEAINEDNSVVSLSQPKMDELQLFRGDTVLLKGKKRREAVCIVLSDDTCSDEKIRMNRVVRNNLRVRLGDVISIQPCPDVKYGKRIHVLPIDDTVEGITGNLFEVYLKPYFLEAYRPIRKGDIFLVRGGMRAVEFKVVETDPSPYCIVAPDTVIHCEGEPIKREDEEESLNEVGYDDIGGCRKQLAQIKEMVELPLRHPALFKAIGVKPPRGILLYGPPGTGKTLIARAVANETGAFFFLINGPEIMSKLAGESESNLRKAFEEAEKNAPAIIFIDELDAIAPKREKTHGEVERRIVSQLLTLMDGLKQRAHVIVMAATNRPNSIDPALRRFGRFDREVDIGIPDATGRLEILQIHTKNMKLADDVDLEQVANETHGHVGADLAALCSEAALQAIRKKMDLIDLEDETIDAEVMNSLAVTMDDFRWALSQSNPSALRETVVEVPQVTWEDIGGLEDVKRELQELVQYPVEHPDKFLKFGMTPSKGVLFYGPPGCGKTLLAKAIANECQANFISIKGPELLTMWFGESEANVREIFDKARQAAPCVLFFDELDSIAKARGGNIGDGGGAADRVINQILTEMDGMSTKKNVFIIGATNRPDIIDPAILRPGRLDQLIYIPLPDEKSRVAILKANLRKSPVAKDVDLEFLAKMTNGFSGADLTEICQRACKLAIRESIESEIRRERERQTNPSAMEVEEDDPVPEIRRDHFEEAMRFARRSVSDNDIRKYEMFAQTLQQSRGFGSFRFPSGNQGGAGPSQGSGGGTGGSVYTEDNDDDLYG
Mdm2 ligase inh: inhibitors of human Mdm2 E3 ubiquitin ligase; cell-based MDM2 ubiquitination luciferase reporter, 2 h; 0 = plate control, 100 = twice control, blank-subtracted; signal enhancement, % at 5 µM; Q00987; actives 0.11% (n = 210,000);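 active = signal enhancement of 30% or more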;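 also: luminescence tracks abundance of the self-degrading MDM2-luciferase fusion protein; higher signal means inhibition of MDM2 E3 ligase activity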
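Material: stable MDM2–luciferase fusion reporter cells / Quantity: 2000 cells/well / Dosing: single 5 µM compound dose, 0.2% final DMSO / Buffer or medium: DMEM / Schedule: 4 h cell settling then 2 h compound exposure, 37 °C / Detection: luminescence with SteadyLite reagent, 15 min at room temperature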
STAT1 act: activators of IFN-gamma induced STAT1 signaling | NIH 3T3 STAT1-luciferase reporter, luminescence; 100% = IFN-gamma alone, no compound | activation (% of control), % at 5.5 µM | actives 2.6% (n = 200,000);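 active = activation above the screen-wide mean activation plus 3 SD, cut at about 130% in these data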
NF-kB neuron act: raises NF-kB expression in human neuronal cells; NF-kB reporter expression; active compounds read high; fold change at 12.5 µM; actives 1.6% (n = 190,000); AID 1239; in the data active = fold change above about 3.3
Wee1 stabilizer: human Wee1 degradation inhibition, primary screen; HeLa Luc-Wee1K328M stability, luciferase luminescence; 100% = proteasome inhibitor MG132 effect; actives 1.2% (n = 220,000); reporter increase, % at 5 µM; P30291;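 active = activation above the mean of all tested compounds plus 3 SD, set per screening run, cut at about 8.8% in these data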;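 also: cells exposed to compound for 20 h before luminescence read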
Of the large screens only hits and unclear results are named; the others gave an inactive call. Rows were chosen to be rich in hits. Some 4.6% of all compounds tested hit in one or more screens of this group.

CNC(=O)c1cc2c(ccc3ccccc32)o1	STAT1 act 133.0
Cc1cc(=O)oc2cc(O)c(N=Nc3ccccc3)cc12	Wee1 stabilizer 9.4 (no result: APP 5'UTR act, STAT1 act, NF-kB neuron act)
COc1ccc(Nc2nc(C)c3ccccc3n2)cc1	STAT1 act 134
Cc1nc2ccccc2c(=O)n1NC(=O)c1cc(Br)ccc1Cl	none (no result: APP 5'UTR act, Mdm2 ligase inh, STAT1 act, NF-kB neuron act)
CC(=Nc1ccc(C)cc1C)c1sc2ccccc2c1O	APP 5'UTR act 154, STAT1 act 143, NF-kB neuron act 4.8
Cc1ccc(OCC(=O)N2CCCCC2)c(Br)c1	none
COc1cc(/C=N/Nc2cc(C)nc(NS(=O)(=O)c3ccc(C)cc3)n2)ccc1O	none
Cc1ccc(O)c(NC(=O)CCC2CCCCC2)c1	NF-kB neuron act 4.1, Wee1 stabilizer 9.1
C=CCOc1c(Cl)cc(CNc2ccc(N(C)C)cc2)cc1OC	STAT1 act 137
COc1ccc(C(=O)Cc2ccc3c(c2)OCO3)c(O)c1	STAT1 act 147
O=c1c2c(nc3cc(-c4ccccc4)[nH]n13)CCC2	STAT1 act 134.8, NF-kB neuron act 3.69
COc1ccc(CCNC(=O)Cn2c(=O)[nH]c3ccsc3c2=O)cc1OC	none
COc1ccc(C/C(C)=N/NS(=O)(=O)c2ccc(Br)cc2)cc1	none
Cn1cccc1/C=C1\Cc2ccccc2C1=O	APP 5'UTR act 184, STAT1 act 140, NF-kB neuron act 7.2
COc1ccc(Nc2oc(-c3ccc(F)cc3)nc2C#N)cc1	Wee1 stabilizer 9.3 (no result: APP 5'UTR act, STAT1 act, NF-kB neuron act)
CCN(CC)S(=O)(=O)c1cccc(-c2nnc(SCc3nc4ccccc4s3)o2)c1	none
CCCN1CNC(=S)N(Cc2ccccc2)C1	none
O=C1Nc2ccccc2N(O)N1c1ccc(S(=O)(=O)N2CCCCCC2)cc1	Wee1 stabilizer 9.7
O=C(NCC1OCCc2ccccc21)c1ccc(NC(=O)c2cccc(Br)c2)cc1 (centres undefined)	none
OCc1cn(-c2ccccc2)nc1-c1ccc2c(c1)OCCO2	STAT1 act 143.6
Cn1c(=O)c2c(nc(NCC3CCCO3)n2Cc2cccc(Br)c2)n(C)c1=O (centres undefined)	none
O=C(Nc1ccc(N2CCCC2=O)cc1)c1cccc(F)c1	STAT1 act 137.6, NF-kB neuron act 5.37 (no result: Mdm2 ligase inh)
Nc1c(N)c2ccccc2oc1=O	none
CCOC(=O)CC(=O)CSc1nc2c(cc1C#N)CCCCC2	STAT1 act 141, NF-kB neuron act 4.6
CCN(CC)c1ccc(/C=N/NC(=O)c2ccco2)c(O)c1	none (no result: APP 5'UTR act, STAT1 act, NF-kB neuron act)
O=C(c1ccccc1)c1cc2ccccc2o1	STAT1 act 131
O=C(c1cc2ccccc2o1)N1CCCC1	none
CCC(=O)Nc1sc(C(=O)Nc2ccccc2F)c(C)c1C(=O)OC	STAT1 act 131
O=C(Nc1ccc(Cl)cc1Cl)NC1CCCC1	none
O=c1[nH]c2ccccc2c2nc(-c3cccc(S(=O)(=O)N4CCCC4)c3)nn12	none (no result: APP 5'UTR act, Mdm2 ligase inh, STAT1 act, NF-kB neuron act)
COc1cc(/C=N/Nc2cc(C)nc(NS(=O)(=O)c3ccccc3)n2)ccc1O	Wee1 stabilizer 10 (no result: APP 5'UTR act, STAT1 act, NF-kB neuron act)
O=C(Nc1ccccc1)c1cc2n(n1)C(C(F)(F)F)CC(C1CC1)N2 (centres undefined)	STAT1 act 142
O=C(NC(=O)c1ccccc1Cl)Nc1ccc(-c2cnco2)cc1	Wee1 stabilizer 10.0 (no result: APP 5'UTR act, STAT1 act, NF-kB neuron act)
Cc1cccc2c1c1ccc3c(c1n2C)C(=O)C=CC3=O	Mdm2 ligase inh 54 (no result: APP 5'UTR act, STAT1 act, NF-kB neuron act)
Cc1cccc(C(=O)O/N=C2\CCCc3ccccc32)c1	none
CCOC(=O)c1cnn(-c2cc(C)nc3c(-c4ccccc4)cnn23)c1N	Wee1 stabilizer 11
COc1ccc(Nc2nc(C)c(-c3ccccc3)s2)cc1	STAT1 act 156
O=C1C2C3CCC(C3)C2C(=O)N1c1ccc(OS(=O)(=O)c2ccccc2)cc1 (centres undefined)	STAT1 act 137
CC(C)CNC(=O)NC(=O)COc1ncnc2sccc12	Wee1 stabilizer 9.4
O=C(/C=C/c1cccc([N+](=O)[O-])c1)N1CCOCC1	none
C(=N\Nc1ccc2ccccc2n1)/c1ccc2c(c1)OCCO2	none
CC(C)C(=O)NC(=S)Nc1ccccn1	p97 inhibitor 20
CCOC(=O)c1c(NC(=O)c2c(-c3ccccc3)noc2C)sc(C)c1-c1ccccc1	STAT1 act 136
O=C(Nc1ccc(CN2CCOCC2)cc1)c1cc2ccccc2o1	APP 5'UTR act 168, STAT1 act 134, Wee1 stabilizer 10
CCN(CC)c1ccc(/C=N/NC(=O)c2ccc([N+](=O)[O-])cc2)cc1	none
C/C(=N\NS(=O)(=O)c1ccc(C)c([N+](=O)[O-])c1)c1cc2ccccc2o1	none (no result: APP 5'UTR act)
CS(=O)(=O)Nc1ccc(C(=O)Nc2ccccc2Cl)cc1	none
CCCc1noc2c1C(c1cc(Br)ccc1F)C(C#N)=C(N)N2 (centres undefined)	none
Clc1ccc(/C=C/c2ncc3ccccn23)cc1	STAT1 act 144, NF-kB neuron act 3.7
Cc1cc(C(=O)NCCC2=CCCCC2)ccc1[N+](=O)[O-]	STAT1 act 133.2
CCN(CC)/C(=N/S(=O)(=O)c1ccc(C)cc1)c1ccccc1	Wee1 stabilizer 10.0
N#C/C(=C\c1ccco1)C(=O)NCC1CCCO1 (centres undefined)	none
O=C(NCc1ccc(F)cc1)C(=O)Nc1nc(C23CC4CC(CC(C4)C2)C3)cs1	none
CN(C)c1ccc2c(c1)OC(N)=C(C#N)C2c1cccc(F)c1 (centres undefined)	NF-kB neuron act 5
O=C1C(=O)c2ccc(-c3ccccc3)cc2-c2ccccc21	none (no result: Mdm2 ligase inh)
O=c1cc(NCCO)c2ccccc2o1	none
Cc1ccc(NC(=O)N2CCc3ccccc3C2)cc1	STAT1 act 148, NF-kB neuron act 3.5
CSC1=C(C#N)C(c2sccc2C)CC(=O)N1 (centres undefined)	none
O=C(C1=C[C@H](c2ccccc2)C[C@H](OCc2ccc(CO)cc2)O1)N1CCCCCCC1	none (no result: Mdm2 ligase inh)
N#C/C(=C(/O)c1cccc(F)c1)c1nc2ccccc2s1	Wee1 stabilizer 10 (no result: APP 5'UTR act, Mdm2 ligase inh, STAT1 act, NF-kB neuron act)
Clc1ccc(-c2ccc(SCc3ccccn3)nn2)cc1	STAT1 act 145, Wee1 stabilizer 10
COC12NC(=O)N(C)C1(OC)C(=O)N(C)C(=O)N2C (centres undefined)	none
O=C(NC(=S)Nc1ccccn1)c1ccco1	STAT1 act 132
C=CCN(c1ccccc1C(=O)O)S(=O)(=O)c1ccc(C)cc1	none
CCOC(=O)C1(CCc2ccccc2)CCN(C(=O)CN2C(=O)CSC2=O)CC1	none
CCOc1ccc(Br)cc1S(=O)(=O)N1CC(C)OC(C)C1 (centres undefined)	none (no result: APP 5'UTR act)
O=C(NC1CCCCC1)C(c1ccc(Cl)cc1)N(C(=O)c1ccccn1)c1cccnc1 (centres undefined)	none
CCc1ccc(-c2cc(C(=O)N/N=C/c3ccccn3)[nH]n2)cc1	none
COC(=O)c1c(NC(C)=O)sc(C(=O)Nc2ccccc2)c1C	Wee1 stabilizer 9.1
O=C(Nc1ccc(Cl)cc1)N1CCc2ccccc2C1	STAT1 act 139, Wee1 stabilizer 9.7
NC(=O)CSc1ccc(F)cc1	none
Cc1ccc2oc(-c3ccco3)cc(=O)c2c1	STAT1 act 138
Cc1ccc2oc(-c3cccc(NC(=O)C4CCCO4)c3)nc2c1 (centres undefined)	STAT1 act 140, NF-kB neuron act 4
